Results of several laboratories.
Lines come from different studies, so protocols differ.
PI4KA: Phosphatidylinositol 4-kinase alpha (PI4KA, Homo sapiens, UniProt P42356)
Oprm1: Mu-type opioid receptor (Oprm1, Rattus norvegicus, UniProt P33535)

Nc1ncc(-c2nc(N3CCOCC3)nc(N3CCOCC3)n2)c(C(F)F)n1 has a remaining binding of 80% (Mast/stem cell growth factor receptor Kit (KIT, Homo sapiens, UniProt P10721, A829P); binding, competition with immobilised ligand; 10 µM).
The inhibition of Cn1cc(-c2cc(F)cc(N3CCn4c(cc5c4CCCC5)C3=O)c2CO)cc(Nc2ccc(N3CCN(C4COC4)CC3)cn2)c1=O is reported as 6% (PI4KA; enzyme activity, inhibitor; 0.1 µM).
The remaining activity of CC(C)(C)c1nc(-c2cccc(NS(=O)(=O)c3c(F)cccc3F)c2F)c(-c2ccnc(N)n2)s1 is reported as 89% (Tau-tubulin kinase 1 (TTBK1, Homo sapiens, UniProt Q5TCY1); enzyme activity, inhibitor, radiometric; 1 µM).
With COc1ncccc1-c1cnn2ccc(N3CCN(C(=O)OC(C)C)CC3)nc12 the remaining binding was 100% (Mitogen-activated protein kinase kinase kinase 19 (MAP3K19, Homo sapiens, UniProt Q56UN5); binding, competition with immobilised ligand; 1 µM).
OC[C@H]1CNCCN1C[C@@H]1CCCN1C[C@H](CC1CCCCC1)N1CCN(CCc2ccc(Cl)c(Cl)c2)[C@H](Cc2ccc(O)cc2)C1 has a remaining binding of 105% (Oprm1; ligand displacement, radioligand; 0.5 µM, 1 h, pH 7.5, cell membranes).
For C#Cc1n[nH]c2c(-c3cn(C(C)c4ccccn4)c(=O)[nH]c3=O)cc(F)cc12 (stereo not drawn), the inhibition was -3.1% (Vascular endothelial growth factor receptor 1 (FLT1, Homo sapiens, UniProt P17948); enzyme activity, inhibitor; 1 µM).
C[C@@H](O)[C@@H]1CN([C@H](Cc2ccc3ccccc3c2)CN2CCC[C@H]2CN2CCNC[C@@H]2Cc2ccc3ccccc3c2)CCN1CCC12CC3CC(CC(C3)C1)C2 has a remaining binding of 107% (Oprm1; ligand displacement, radioligand; 0.5 µM, 1 h, pH 7.5, cell membranes).
The inhibition of Cn1cc(-c2cccc(N3CCc4c(sc5c4CC(C)(C)C5)C3=O)c2CO)cc(Nc2ccncn2)c1=O is reported as -5% (PI4KA; enzyme activity, inhibitor; 1 µM).
C[C@@H](O)[C@@H]1CN([C@H](Cc2ccc3ccccc3c2)CN2CCC[C@H]2CN2CCNC[C@@H]2Cc2ccc3ccccc3c2)CCN1CCc1ccc(Cl)c(Cl)c1 gave a remaining binding of 109% (Oprm1; ligand displacement, radioligand; 0.5 µM, 1 h, pH 7.5, cell membranes).
With Cc1nn(C)cc1-c1nc2c(N3CCN(Cc4ccc(Cl)cc4)CC3)c(Cl)cnc2[nH]1 the remaining binding was 80% (Atypical kinase COQ8A, mitochondrial (COQ8A, Homo sapiens, UniProt Q8NI60); binding, competition with immobilised ligand; 1 µM).
CC[C@@H](C)[C@@H]1CN([C@H](Cc2ccc3ccccc3c2)CN2CCC[C@H]2CN2CCNC[C@@H]2CO)CCN1CCc1ccc(Cl)c(Cl)c1 gave a remaining binding of 98.4% (Oprm1; ligand displacement, radioligand; 0.5 µM, 1 h, pH 7.5, cell membranes).
O=C(c1cc(O)c(O)c([N+](=O)[O-])c1)c1ccccc1F has a koff of 0.132 s⁻¹ (Transthyretin (TTR, Homo sapiens, UniProt P02766); binding, SPR).
